This passage reports IC50 and inhibition results from ChEMBL document CHEMBL4308898, “Synthesis and biological evaluation of arylpiperazine derivatives as potential anti-prostate cancer agents” (Bioorg Med Chem, 2019).

Structures are written as SMILES. A value given as a limit tells only on which side of the number the result lay.

In assay [1] the test system is PC-3. In words: Antiproliferative activity against human PC3 cells after 24 hrs by CCK-8 assay. The class given is functional, cell-based. The note with it: PC-3, 24 h. The gist of the method: (§1)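 Media with 10% FBS plus penicillin/streptomycin: RPMI1640 (DU145), F12 (LNCaP), DMEM (PC-3). Log-phase cells seeded at 1 × 10^5 cells/mL and grown 24 h at 37 °C, 5% CO2, then given various compound concentrations for 24 h. CCK-8 added for 1 h, absorbance read at 450 nm. Inhibition = (1 − OD treated/OD control) × 100%. IC50 from linear regression; three independent experiments.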
Background: Tetrazolium dyes change colour on reduction, which living cells bring about.

Assay [2] deals with DU-145. In words: Antiproliferative activity against human DU145 cells after 24 hrs by CCK-8 assay. The format is functional, cell-based. The note with it: DU-145, 24 h. A digest of the protocol: as §1
Assay [3] deals with LNCaP. In words: Antiproliferative activity against human LNCAP cells after 24 hrs by CCK-8 assay. The class given is functional, cell-based. The gist of the method:
as §1

The subject of assay [4] is RWPE-1. The assay is described as follows: Antiproliferative activity against human RWPE1 cells after 24 hrs by CCK-8 assay. The format is cell-based. The note with it: RWPE-1, 24 h. The gist of the method: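 RWPE-1 grown in DMEM with 10% FBS, penicillin 100 U/mL and streptomycin 0.1 mg/mL at 37 °C, 5% CO2. Log-phase cells seeded at 1 × 10^5 cells/mL, cultured 24 h, then exposed to various compound concentrations for 24 h. CCK-8 added, 1 h at 37 °C, absorbance read at 450 nm. Inhibition = (1 − OD treated/OD control) × 100%. IC50 by linear regression of concentration-response curves. Three independent experiments.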

The target of assay [5] is T1, Androgen receptor (Rattus norvegicus, UniProt P15207).
T1 sequence (P15207 whole entry): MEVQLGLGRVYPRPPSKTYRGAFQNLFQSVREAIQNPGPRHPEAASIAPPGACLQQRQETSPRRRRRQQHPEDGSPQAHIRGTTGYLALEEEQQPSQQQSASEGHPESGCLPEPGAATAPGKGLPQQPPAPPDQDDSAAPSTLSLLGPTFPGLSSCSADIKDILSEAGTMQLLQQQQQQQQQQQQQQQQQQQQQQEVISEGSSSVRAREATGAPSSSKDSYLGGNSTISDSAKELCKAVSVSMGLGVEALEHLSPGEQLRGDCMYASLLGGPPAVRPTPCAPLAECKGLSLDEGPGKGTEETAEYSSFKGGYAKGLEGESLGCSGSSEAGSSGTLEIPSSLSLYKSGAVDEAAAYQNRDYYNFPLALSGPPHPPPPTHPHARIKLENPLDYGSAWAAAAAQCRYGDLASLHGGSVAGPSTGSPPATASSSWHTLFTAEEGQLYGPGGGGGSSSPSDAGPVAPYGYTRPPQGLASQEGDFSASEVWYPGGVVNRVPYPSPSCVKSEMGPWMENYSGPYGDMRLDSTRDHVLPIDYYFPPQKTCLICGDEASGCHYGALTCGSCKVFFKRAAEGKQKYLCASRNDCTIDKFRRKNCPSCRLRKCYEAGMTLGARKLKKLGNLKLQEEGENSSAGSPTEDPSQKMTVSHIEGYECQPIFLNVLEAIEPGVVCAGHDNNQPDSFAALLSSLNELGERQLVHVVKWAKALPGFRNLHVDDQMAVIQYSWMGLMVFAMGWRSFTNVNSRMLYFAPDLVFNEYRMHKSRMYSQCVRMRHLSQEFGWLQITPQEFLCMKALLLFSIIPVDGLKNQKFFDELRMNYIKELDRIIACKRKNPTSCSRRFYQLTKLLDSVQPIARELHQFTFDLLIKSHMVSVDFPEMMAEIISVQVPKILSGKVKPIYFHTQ
In words: Displacement of fluormone-AL Green from His-tagged/GST-fused recombinant rat androgen receptor LBD expressed in insect cells measured after 4 hrs by fluorescence polarization assay. Background: Polarisation of emitted light reports the rotation of a fluorescent probe.

Assay [6] deals with T2, Androgen receptor (Homo sapiens) (UniProt P10275).
T2 sequence (whole entry): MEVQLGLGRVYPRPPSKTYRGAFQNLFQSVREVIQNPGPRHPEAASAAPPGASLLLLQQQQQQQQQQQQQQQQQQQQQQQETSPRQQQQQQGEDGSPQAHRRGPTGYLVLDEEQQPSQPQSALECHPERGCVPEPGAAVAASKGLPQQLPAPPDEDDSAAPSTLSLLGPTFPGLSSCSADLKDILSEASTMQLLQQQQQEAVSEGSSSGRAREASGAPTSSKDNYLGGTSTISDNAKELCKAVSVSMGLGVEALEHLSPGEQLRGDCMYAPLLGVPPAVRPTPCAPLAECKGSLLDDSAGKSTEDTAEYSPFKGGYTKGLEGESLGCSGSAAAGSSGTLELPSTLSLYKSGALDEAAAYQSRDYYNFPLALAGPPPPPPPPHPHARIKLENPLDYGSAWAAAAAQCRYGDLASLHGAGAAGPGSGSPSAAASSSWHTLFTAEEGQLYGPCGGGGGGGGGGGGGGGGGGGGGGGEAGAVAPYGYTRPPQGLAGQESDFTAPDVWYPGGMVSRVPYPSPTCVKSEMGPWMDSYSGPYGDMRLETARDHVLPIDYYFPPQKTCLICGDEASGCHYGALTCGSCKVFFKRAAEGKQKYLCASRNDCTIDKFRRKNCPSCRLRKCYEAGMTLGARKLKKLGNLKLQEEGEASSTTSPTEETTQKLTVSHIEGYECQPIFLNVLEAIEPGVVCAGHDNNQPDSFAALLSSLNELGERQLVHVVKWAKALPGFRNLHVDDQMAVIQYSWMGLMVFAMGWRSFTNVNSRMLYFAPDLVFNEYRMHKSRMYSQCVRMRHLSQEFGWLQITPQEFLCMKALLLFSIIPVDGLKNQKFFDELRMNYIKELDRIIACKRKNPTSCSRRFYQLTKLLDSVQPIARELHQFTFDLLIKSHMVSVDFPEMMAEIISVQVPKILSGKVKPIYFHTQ
Conditions: at 10 µM.

Usually IC50 stands for the concentration at which inhibition is half-maximal. One may read the inhibition as how much of the control response was suppressed. Read a high inhibition as strong suppression. Take `O=[N+]([O-])c1ccc(OCCc2ccc(CN3CCN(c4ccccc4)CC3)cc2)cc1`: the half-inhibitory concentration (IC50) was 9.23 µM in assay [1]; 8.74 µM in assay [2]; 8.51 µM in assay [3]; 3.87 µM in assay [4]; 3.82 µM in assay [5]. Further, in assay [6], the inhibition was found to be 50.1%.

On to `COc1ccc(OCCc2ccc(CN3CCN(c4ccccc4)CC3)cc2)cc1`, for which the IC50 was 8.95 µM in assay [1]; 9.79 µM in assay [2]; 7.46 µM in assay [3]; more than 50 µM in assay [4]; 1.15 µM in assay [5]. In assay [6], this molecule displayed an inhibition of 67.1%.

For the molecule `FC(F)(F)c1ccc(OCCc2ccc(CN3CCN(c4ccccc4)CC3)cc2)cc1`, the IC50 in assay [1] came to 4.96 µM; in assay [2] it was 4.81 µM; in assay [3], 8.76 µM; in assay [4], 13.2 µM; in assay [5], 4.03 µM. In assay [6], this molecule gave an inhibition of 48.2%.
